{"data": "Experimental data of several laboratories", "target": "Ephrin type-A receptor 6 (EPHA6, Homo sapiens, UniProt Q9UF33)", "Sequence (Q9UF33 23-1036, as in one of the studies)": "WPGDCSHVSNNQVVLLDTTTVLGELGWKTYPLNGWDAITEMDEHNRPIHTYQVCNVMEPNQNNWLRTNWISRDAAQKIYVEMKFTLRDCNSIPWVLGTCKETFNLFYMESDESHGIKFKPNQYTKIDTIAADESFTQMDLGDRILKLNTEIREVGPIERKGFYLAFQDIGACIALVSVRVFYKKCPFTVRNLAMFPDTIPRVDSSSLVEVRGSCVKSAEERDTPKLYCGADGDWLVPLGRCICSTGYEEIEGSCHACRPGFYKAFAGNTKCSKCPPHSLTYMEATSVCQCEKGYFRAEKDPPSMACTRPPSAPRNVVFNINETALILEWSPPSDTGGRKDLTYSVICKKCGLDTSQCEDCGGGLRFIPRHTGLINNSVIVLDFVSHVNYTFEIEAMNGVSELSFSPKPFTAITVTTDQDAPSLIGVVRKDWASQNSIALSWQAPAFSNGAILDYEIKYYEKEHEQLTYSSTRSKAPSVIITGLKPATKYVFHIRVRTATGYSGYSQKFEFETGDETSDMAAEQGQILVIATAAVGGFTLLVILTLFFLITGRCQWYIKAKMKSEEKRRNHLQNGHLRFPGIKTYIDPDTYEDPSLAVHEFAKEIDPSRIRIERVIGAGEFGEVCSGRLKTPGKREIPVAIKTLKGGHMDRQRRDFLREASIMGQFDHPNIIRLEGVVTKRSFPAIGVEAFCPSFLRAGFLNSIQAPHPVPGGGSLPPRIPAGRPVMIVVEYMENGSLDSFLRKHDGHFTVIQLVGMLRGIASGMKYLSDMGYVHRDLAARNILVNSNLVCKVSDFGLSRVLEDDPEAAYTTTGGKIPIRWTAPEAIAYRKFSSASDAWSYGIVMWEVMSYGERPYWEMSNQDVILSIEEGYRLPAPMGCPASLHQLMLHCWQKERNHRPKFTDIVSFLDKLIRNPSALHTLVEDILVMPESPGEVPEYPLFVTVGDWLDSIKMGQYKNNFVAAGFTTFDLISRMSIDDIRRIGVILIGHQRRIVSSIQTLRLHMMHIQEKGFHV", "note": "Protocols differ between the studies behind these lines."}
{"Compound": "Cc1cnn2ncc(-c3ccnc(N(C)C)n3)c2c1", "observed": "binding", "tested at": "1 µM", "remaining binding [%]": 100}
{"Compound": "COc1cc(-c2cn(C3CCc4c(F)cccc4N(CC(F)(F)F)C3=O)nn2)ccc1-n1cnc(C)c1 (stereo not drawn)", "observed": "cell-free assay", "method": "competition with immobilised ligand", "tested at": "1 µM", "remaining binding [%]": 100}
{"Compound": "N[C@H]1CCN(c2nccc(-c3cnn4ncccc34)n2)C1", "observed": "binding", "tested at": "1 µM", "remaining binding [%]": 100}
{"Compound": "CCN1CCN(Cc2ccc(C(=O)Nc3ccc(C)c(Oc4ccc5c(c4)CC(=O)N5)c3)cc2C(F)(F)F)CC1", "observed": "binding", "method": "competition with immobilised ligand", "tested at": "1 µM", "remaining binding [%]": 100}
{"Compound": "O=C(NCCCN1CCOCC1)c1ccc(Nc2ncc(Cl)c(-c3ccc(Cl)s3)n2)cc1", "observed": "binding", "method": "competition with immobilised ligand", "tested at": "1 µM", "remaining binding [%]": 63}
{"Compound": "CN(C)c1nccc(-c2cnc3ncccn23)n1", "observed": "binding", "tested at": "1 µM", "remaining binding [%]": 98}
{"Compound": "O=C(Nc1cccnn1)N1CCC(=Cc2cccc(Oc3ccc(C(F)(F)F)cn3)c2)CC1", "observed": "cell-free assay", "method": "competition with immobilised ligand", "tested at": "1 µM", "remaining binding [%]": 78}
{"Compound": "COc1cnc(Nc2cccc(S(N)(=O)=O)c2)nc1N1CCN(c2ccccc2)CC1", "observed": "binding", "method": "competition with immobilised ligand", "tested at": "1 µM", "remaining binding [%]": 100}
{"Compound": "CNCc1ccccc1-c1csc([C@@H](C)Nc2nc(C)nc3cc(OC)c(OC)cc23)c1", "observed": "cell-free assay", "method": "competition with immobilised ligand", "tested at": "1 µM", "remaining binding [%]": 96}
{"Compound": "c1cncc(-c2cccc(Nc3nccc(NC4CCCCC4)n3)c2)c1", "observed": "binding", "method": "competition with immobilised ligand", "tested at": "10 µM", "remaining binding [%]": 96}
{"Compound": "c1cnn2ncc(-c3ccnc(N4CCC45COC5)n3)c2c1", "observed": "binding", "tested at": "1 µM", "remaining binding [%]": 95}
{"Compound": "CCS(=O)(=O)c1cc2cc(C[C@@](O)(CC(C)(C)c3ccc(F)cc3C(N)=O)C(F)(F)F)[nH]c2cn1", "observed": "cell-free assay", "method": "competition with immobilised ligand", "tested at": "1 µM", "remaining binding [%]": 100}
{"Compound": "O=C(c1ccc(Nc2nccc(-c3cc4ccccc4s3)n2)cc1)N1CCC(N2CCCC2)CC1", "observed": "binding", "method": "competition with immobilised ligand", "tested at": "1 µM", "remaining binding [%]": 99}
{"Compound": "O=C(N[C@H]1CCCCC/C=C\\C2C[C@@]2(C(=O)O)NC(=O)[C@@H]2C[C@@H](Oc3ccncc3)CN2C1=O)OC1CCCC1 (stereo partly drawn)", "observed": "cell-free assay", "method": "competition with immobilised ligand", "tested at": "1 µM", "remaining binding [%]": 100}
{"Compound": "C[C@H]1CCN(c2nccc(-c3cnn4ncccc34)n2)C1", "observed": "binding", "tested at": "1 µM", "remaining binding [%]": 100}
{"Compound": "O=C(c1ccc(Nc2ncc(Cl)c(-c3cc4ccccc4s3)n2)cc1)N1CCC(N2CCCC2)CC1", "observed": "binding", "method": "competition with immobilised ligand", "tested at": "1 µM", "remaining binding [%]": 69}
{"Compound": "O=C(NCC1CCOCC1)c1n[nH]cc1NC(=O)c1c(F)cccc1F", "observed": "binding", "method": "competition with immobilised ligand", "tested at": "1 µM", "remaining binding [%]": 100}
{"Compound": "CN(c1nccc(-c2cnn3ncccc23)n1)C1CC1", "observed": "binding", "tested at": "1 µM", "remaining binding [%]": 99}
{"Compound": "C[C@@H](c1ccc(-n2cnc3c(N)ncnc32)cc1)N1CCc2nn(C)c(Cc3ccccc3)c2C1=O", "observed": "binding", "method": "competition with immobilised ligand", "tested at": "0.1 µM", "remaining binding [%]": 100}
{"Compound": "CCCCN(CCCC)C(=O)CN1C[C@H](c2cc(OC)c3c(c2)OCO3)[C@@H](C(=O)O)[C@@H]1CC(C)(C)CCC", "observed": "cell-free assay", "method": "competition with immobilised ligand", "tested at": "1 µM", "remaining binding [%]": 100}
{"Compound": "COc1ncc2cc3ccccc3nc2c1C#N", "observed": "cell-free assay", "method": "competition with immobilised ligand", "tested at": "5 µM", "remaining binding [%]": 98}
